Data as given in ChEMBL document CHEMBL4725371, “A Novel Redox Modulator Induces a GPX4-Mediated Cell Death That Is Dependent on Iron and Reactive Oxygen Species” (J Med Chem, 2020).
Activity calls are given as the source filed them. The calls are words filed in the database; no cut-off is given here.

What was measured:
PANC-1 [1] = assay: Synergistic inhibition of colony formation in human PANC-1 cells at 0.125 to 0.5 uM measured after 24 hrs in presence of napabucasin by crystal violet staining based assay; format: functional, cell-based; conditions: dose microM 0.125-0.5, time 24.0 hrs
Outline: (§1)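 Colony formation in 96-well plates seeded at 300 (MIA PaCa-2) or 600 (PANC-1) cells/well. Napabucasin, As2O3 or olaparib added 1 h before test compound; drugs on cells 24 h. Plates kept until controls were 80–90% confluent (7–9 days), then stained with 0.05% crystal violet and quantified. Synergy scored by HSA and Bliss models.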

MIA PaCa-2 [2] = assay: Down regulation of LRPPRC gene expression in human MIA PaCa-2 cells at 3 times IC50 measured after 4 hrs by Trizol reagent based Bru labelling based gene sequence analysis; format: functional, cell-based
Outline: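 Bru-seq: 2 × 10⁶ cells were seeded in duplicate and treated at 3 × IC50 for 4 h. Bromouridine (2 mM final) was added for the last 30 min at 37 °C. Total RNA was extracted in TRIzol. BrU-labelled RNA was captured with anti-BrdU magnetic beads, made into cDNA libraries and deep-sequenced.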

MIA PaCa-2 [3] = assay: Inhibition of colony formation in human MIA PaCa-2 cells at 0.375 to 0.75 uM measured after 7 to 9 days in presence of GPX4 inhibitor RSL3 by crystal violet staining based assay; format: functional, cell-based; conditions: dose microM 0.375-0.75, time day 7-9
Outline: (§2)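 Cells seeded overnight in 96-well plates at 300 cells/well (MIA PaCa-2) or 600 cells/well (BxPC-3), in RPMI 1640 with 10% FBS. Inhibitor added 1 h before compound, then continuous exposure for 7–9 days until control wells were 80–90% confluent. Stained with 0.05% crystal violet for 30 min, imaged after overnight drying and quantified.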

PANC-1 [4] = assay: Induction of DNA damage in human PANC-1 cells assessed as increase in H2AX phosphorylation at 1.2 to 1.8 uM measured after 4 hrs by Western blot analysis; format: functional, cell-based; conditions: dose microM 1.2-1.8, time 4.0 hrs
Outline: (§3)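 Cells were treated 4 h at the stated concentrations and lysed in RIPA with protease and phosphatase inhibitors. 25 μg protein was resolved on 10% SDS gels, transferred to PVDF and probed for STAT3, pSTAT3, pH2AX and GAPDH. Detection used fluorescent secondary antibodies, with normalisation to loading control.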

MIA PaCa-2 [5] = assay: Inhibition of colony formation in human MIA PaCa-2 cells at 0.4 to 0.8 uM measured after 7 to 9 days in presence of necroptosis inhibitor necrostatin-1 by crystal violet staining based assay; format: functional, cell-based; conditions: dose microM 0.4-0.8, time day 7-9; outline: as §2
PANC-1 [6] = assay: Synergistic inhibition of colony formation in human PANC-1 cells at 0.25 to 0.5 uM measured after 24 hrs in presence of olaparib by crystal violet staining based assay; format: functional, cell-based; conditions: dose microM 0.25-0.5, time 24.0 hrs; outline: as §1
PANC-1 [7] = assay: Induction of reactive oxygen species in human PANC-1 cells at 10 uM measured after 1 hr by CM-H2DCFDA dye based fluorescence assay; format: functional, cell-based
Outline: (§4)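 1.8 × 10⁴ cells per well were attached overnight, then loaded with 10 μM CM-H2DCFDA in HBSS for 40 min at 37 °C and washed. Compounds were added in HBSS. Fluorescence was read at Ex 483 / Em 530 nm. TBHP was the positive control. NAC at 3 mM was used where stated.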

MIA PaCa-2 [8] = assay: Cytotoxicity against human MIA PaCa-2 cells transfected with GPX4 siRNA measured after 72 hrs by MTT assay; format: functional, cell-based
MIA PaCa-2 [9] = assay: Down regulation of LRPPRC expression in human MIA PaCa-2 cells at 3 times IC50 measured after 4 hrs in presence of NAC by proteomics analysis; format: functional, cell-based
MIA PaCa-2 [10] = assay: Induction of reactive oxygen species in human MIA PaCa-2 cells at 5 to 10 uM measured up to 4 hrs by CM-H2DCFDA dye based fluorescence assay; format: functional, cell-based; conditions: dose microM 5-10, time hrs <=4, TDE = time-dependent effect; outline: as §4
MIA PaCa-2 [11] = assay: Down regulation of LRPPRC expression in human MIA PaCa-2 cells at 3 times IC50 measured after 4 hrs in presence of NQO1 inhibitor dicoumarol by proteomics analysis; format: functional, cell-based
MIA PaCa-2 [12] = assay: Synergistic inhibition of colony formation in human MIA PaCa-2 cells at 0.25 uM measured after 24 hrs in presence of As2O3 by crystal violet staining based assay; format: functional, cell-based; outline: as §1
BXPC-3 = assay: Inhibition of colony formation in human BXPC-3 cells at 0.375 uM measured after 7 to 9 days in presence of GPX4 inhibitor RSL3 by crystal violet staining based assay; format: functional, cell-based; conditions: time day 7-9; outline: as §2
MIA PaCa-2 [13] = assay: Inhibition of colony formation in human MIA PaCa-2 cells at 0.4 to 0.8 uM measured after 7 to 9 days in presence of iron chelator deferasirox by crystal violet staining based assay; format: functional, cell-based; conditions: dose microM 0.4-0.8, time day 7-9; outline: as §2
MIA PaCa-2 [14] = assay: Inhibition of colony formation in human MIA PaCa-2 cells at 0.4 to 0.8 uM measured after 7 to 9 days in presence of autophagy inhibitor chloroquine by crystal violet staining based assay; format: functional, cell-based; conditions: dose microM 0.4-0.8, time day 7-9; outline: as §2
PANC-1 [15] = assay: Cytotoxicity against human PANC-1 cells measured after 72 hrs by MTT assay; format: functional, cell-based; conditions: PANC-1, 72 h
Outline: (§5)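 Cells were kept in RPMI 1640 with 10% FBS at 37 °C, 5% CO₂, under 35 passages. Cells were seeded, attached overnight and treated with compound or DMSO for 72 h. MTT was added at 0.3 mg/mL for 3 h, then dissolved in DMSO and read as absorbance at 570 nm. IC50 was fitted from the curve. Values are mean ± sd of three independent experiments.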

MIA PaCa-2 [16] = assay: Cytotoxicity against human MIA PaCa-2 cells measured after 72 hrs by MTT assay; format: functional, cell-based; conditions: MIA PaCa-2, 72 h; outline: as §5
[17] = molecular target: Signal transducer and activator of transcription 3 (Homo sapiens) (UniProt P40763); assay: Inhibition of STAT3 phosphorylation in human MIA PaCa-2 cells at 1 to 1.5 uM measured after 4 hrs by Western blot analysis; format: cell-based; conditions: dose microM 1-1.5, time 4.0 hrs; outline: as §3
Sequence of Signal transducer and activator of transcription 3 (Homo sapiens) (P40763 whole entry): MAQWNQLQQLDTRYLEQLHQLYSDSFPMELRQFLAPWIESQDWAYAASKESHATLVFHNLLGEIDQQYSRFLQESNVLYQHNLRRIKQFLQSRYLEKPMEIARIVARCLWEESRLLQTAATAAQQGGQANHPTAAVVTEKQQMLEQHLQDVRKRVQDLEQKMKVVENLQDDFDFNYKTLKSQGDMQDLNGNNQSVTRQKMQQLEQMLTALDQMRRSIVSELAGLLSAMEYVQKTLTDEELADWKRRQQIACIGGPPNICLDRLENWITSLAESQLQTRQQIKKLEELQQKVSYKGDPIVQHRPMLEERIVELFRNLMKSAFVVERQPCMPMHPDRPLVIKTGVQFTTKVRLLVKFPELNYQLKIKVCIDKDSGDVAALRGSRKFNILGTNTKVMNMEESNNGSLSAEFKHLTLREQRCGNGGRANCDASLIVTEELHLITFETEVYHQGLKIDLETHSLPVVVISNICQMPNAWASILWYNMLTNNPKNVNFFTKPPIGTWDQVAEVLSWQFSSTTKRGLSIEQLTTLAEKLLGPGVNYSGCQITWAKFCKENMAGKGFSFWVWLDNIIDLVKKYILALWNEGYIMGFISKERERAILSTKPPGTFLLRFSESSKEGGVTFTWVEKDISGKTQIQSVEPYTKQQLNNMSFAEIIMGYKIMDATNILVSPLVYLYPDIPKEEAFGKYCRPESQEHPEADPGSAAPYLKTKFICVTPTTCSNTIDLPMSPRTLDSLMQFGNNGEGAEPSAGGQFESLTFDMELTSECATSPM

[18] = Drug metabolism in mouse plasma assessed as 6-[4-[(3S,5R)-3,5-dihydroxy-4-methyl-piperazin-1-yl]anilino]quinazoline-5,8-dione formation at 500 uM measured after 0.5 hrs by LC-MS/MS analysis; format: ADME, cell-free
Outline: (§6)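 Compound (500 μM DMSO stock, 1 μL per 500 μL) was incubated in pooled mouse plasma. Samples were taken at 0.5 h and metabolites identified by LC-MS/MS.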

MIA PaCa-2 [19] = assay: Induction of ferroptosis in human MIA PaCa-2 cells assessed as increase in lipid peroxidation measured after 24 hrs by C11-BODIPY dye based fluorescence assay; format: functional, cell-based
Outline: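 MIA PaCa-2 cells were treated for the set time, then given 10 μM C11-BODIPY for 30 min at 37 °C and washed. Fluorescence was read at 581/591 nm (reduced dye) and 488/510 nm (oxidized dye). The intensity ratio was compared by unpaired t-test.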

[20] = Drug metabolism in mouse plasma assessed as 2-amino-3-[6-[4-(4-methylpiperazin-1-yl)anilino]-5,8-dioxo-quinazolin-7-yl]sulfanyl-propanoic acid formation at 500 uM measured after 0.5 hrs by LC-MS/MS analysis; format: ADME, cell-free; outline: as §6
MIA PaCa-2 [21] = assay: Inhibition of colony formation in human MIA PaCa-2 cells at 0.5 uM measured after 7 to 9 days in presence of ferroptosis inhibitor liproxstatin-1 by crystal violet staining based assay; format: functional, cell-based; conditions: time day 7-9; outline: as §2

## CN1CCN(c2ccc(NC3=CC(=O)c4ncncc4C3=O)cc2)CC1
PANC-1 [1]
  inhibition: Active
MIA PaCa-2 [2]
  Activity: Active
MIA PaCa-2 [3]
  inhibition: inactive
PANC-1 [4]
  Activity: Active
MIA PaCa-2 [5]
  inhibition: Active
PANC-1 [6]
  inhibition: Active
PANC-1 [7]
  Activity: Active
MIA PaCa-2 [8]
  Activity: inactive
MIA PaCa-2 [9]
  Activity: Active
MIA PaCa-2 [10]
  Activity: Tde
MIA PaCa-2 [11]
  Activity: inactive
MIA PaCa-2 [12]
  inhibition: Active
BXPC-3
  inhibition: inactive
MIA PaCa-2 [13]
  inhibition: inactive
MIA PaCa-2 [14]
  inhibition: Active
PANC-1 [15]
  IC50: 340 nM
MIA PaCa-2 [16]
  IC50: 640 nM
[17]
  inhibition: Active
[18]
  Drug metabolism: Metabolite_Detected
MIA PaCa-2 [19]
  Activity: Dose-dependent effect
[20]
  Drug metabolism: Metabolite_Detected
MIA PaCa-2 [21]
  inhibition: inactive
